# How the values were obtained:
# [1] = Cytotoxicity against etoposide-resistant human K/VP.5 cells assessed as cell growth inhibition after 72 hrs by MTS assay; type: functional, cell-based; conditions: K/VP.5, 72 h
# Procedure, shortened: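 K/VP.5 cells are a K562-derived subline, 26-fold etoposide-resistant, with decreased topoisomerase IIα mRNA and protein. Cells were grown in suspension in αMEM with 10% fetal calf serum. Drugs were given from DMSO stocks, with final DMSO typically 0.4% or less. Read-out was MTS absorbance after 72 h. Typically nine concentrations were run in duplicate on two days. IC50 came from a four-parameter logistic fit.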
# HCT-116 [2] = assay: Cytotoxicity against human HCT116 cells assessed as cell growth at 50 uM by SRB assay; type: functional; conditions: read-out: Activity
# Procedure, shortened: (§1)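 Measured in the NCI-60 human tumour cell line panel using five-dose testing. Growth was recorded at each dose for each cell line, and a GI50 was derived for each line.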
# SF-268 [3] = assay: Cytotoxicity against human SF268 cells assessed as cell growth at 50 uM by SRB assay; type: functional; conditions: read-out: Activity
# ACHN [4] = assay: Cytotoxicity against human ACHN cells assessed as cell growth at 50 uM by SRB assay; type: functional; conditions: read-out: Activity
# UO-31 [5] = assay: Cytotoxicity against human UO31 cells assessed as cell growth at 50 uM by SRB assay; type: functional; conditions: read-out: Activity
# PC-3 = assay: Cytotoxicity against human PC3 cells assessed as cell growth at 50 uM by SRB assay; type: functional; conditions: read-out: Activity
# BT-549 [6] = assay: Cytotoxicity against human BT549 cells assessed as cell growth at 50 uM by SRB assay; type: functional; conditions: read-out: Activity
# NCI-H460 = assay: Cytotoxicity against human NCI-H460 cells by SRB assay; type: functional
# Procedure, shortened: (§2)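 NCI-60 panel screen; 5-dose testing giving GI50 per cell line, plus a single 10 µM one-dose test. Method details not given beyond the NCI screen.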
# RXF 393 [7] = assay: Cytotoxicity against human RXF393 cells by SRB assay; type: functional; procedure, shortened: as §2
# NCI-H226 = assay: Cytotoxicity against human NCI-H226 cells assessed as cell growth at 0.005 uM by SRB assay; type: functional; conditions: read-out: Activity
# NCI-H23 = assay: Cytotoxicity against human NCI-H23 cells assessed as cell growth at 0.005 uM by SRB assay; type: functional; conditions: read-out: Activity
# NCI-H322M = assay: Cytotoxicity against human NCI-H322M cells assessed as cell growth at 0.005 uM by SRB assay; type: functional; conditions: read-out: Activity
# HCC 2998 [8] = assay: Cytotoxicity against human HCC2998 cells assessed as cell growth at 0.005 uM by SRB assay; type: functional; conditions: read-out: Activity; procedure, shortened: as §1
# SNB-19 [9] = assay: Cytotoxicity against human SNB19 cells assessed as cell growth at 0.005 uM by SRB assay; type: functional; conditions: read-out: Activity
# U-251 = assay: Cytotoxicity against human U251 cells assessed as cell growth at 0.005 uM by SRB assay; type: functional; conditions: read-out: Activity
# SK-MEL-5 [10] = assay: Cytotoxicity against human SK-MEL-5 cells assessed as cell growth at 0.005 uM by SRB assay; type: functional; conditions: read-out: Activity
# OVCAR-4 = assay: Cytotoxicity against human OVCAR4 cells assessed as cell growth at 0.005 uM by SRB assay; type: functional; conditions: read-out: Activity
# ACHN [11] = assay: Cytotoxicity against human ACHN cells assessed as cell growth at 0.005 uM by SRB assay; type: functional; conditions: read-out: Activity
# HL-60(TB) = assay: Cytotoxicity against human HL-60(TB) cells assessed as cell growth at 0.05 uM by SRB assay; type: functional; conditions: read-out: Activity; procedure, shortened: as §1
# RPMI-8226 = assay: Cytotoxicity against human RPMI8226 cells assessed as cell growth at 0.05 uM by SRB assay; type: functional; conditions: read-out: Activity
# A549 [12] = assay: Cytotoxicity against human A549/ATCC cells assessed as cell growth at 0.05 uM by SRB assay; type: functional; conditions: read-out: Activity
# HCT-116 [13] = assay: Cytotoxicity against human HCT116 cells assessed as cell growth at 0.05 uM by SRB assay; type: functional; conditions: read-out: Activity; procedure, shortened: as §1
# SF-268 [14] = assay: Cytotoxicity against human SF268 cells assessed as cell growth at 0.05 uM by SRB assay; type: functional; conditions: read-out: Activity
# SNB-75 = assay: Cytotoxicity against human SNB75 cells assessed as cell growth at 0.05 uM by SRB assay; type: functional; conditions: read-out: Activity
# MDA-MB-435 = assay: Cytotoxicity against human MDA-MB-435 cells assessed as cell growth at 0.05 uM by SRB assay; type: functional; conditions: read-out: Activity
# OVCAR-5 = assay: Cytotoxicity against human OVCAR5 cells assessed as cell growth at 0.05 uM by SRB assay; type: functional; conditions: read-out: Activity
# MCF7 [15] = assay: Cytotoxicity against human MCF7 cells assessed as cell growth at 0.05 uM by SRB assay; type: functional; conditions: read-out: Activity
# MDA-MB-231 = assay: Cytotoxicity against human MDA-MB-231/ATCC cells assessed as cell growth at 0.05 uM by SRB assay; type: functional; conditions: read-out: Activity
# A549 [16] = assay: Cytotoxicity against human A549/ATCC cells assessed as cell growth at 0.5 uM by SRB assay; type: functional; conditions: read-out: Activity
# HOP-92 = assay: Cytotoxicity against human HOP92 cells assessed as cell growth at 0.5 uM by SRB assay; type: functional; conditions: read-out: Activity; procedure, shortened: as §1
# HCC 2998 [17] = assay: Cytotoxicity against human HCC2998 cells assessed as cell growth at 0.5 uM by SRB assay; type: functional; conditions: read-out: Activity; procedure, shortened: as §1
# SNB-19 [18] = assay: Cytotoxicity against human SNB19 cells assessed as cell growth at 0.5 uM by SRB assay; type: functional; conditions: read-out: Activity
# M14 = assay: Cytotoxicity against human M14 cells assessed as cell growth at 0.5 uM by SRB assay; type: functional; conditions: read-out: Activity
# UACC-62 = assay: Cytotoxicity against human UACC62 cells assessed as cell growth at 0.5 uM by SRB assay; type: functional; conditions: read-out: Activity
# RXF 393 [19] = assay: Cytotoxicity against human RXF393 cells assessed as cell growth at 0.5 uM by SRB assay; type: functional; conditions: read-out: Activity
# BT-549 [20] = assay: Cytotoxicity against human BT549 cells assessed as cell growth at 0.5 uM by SRB assay; type: functional; conditions: read-out: Activity
# CCRF-CEM = assay: Cytotoxicity against human CCRF-CEM cells assessed as cell growth at 5 uM by SRB assay; type: functional; conditions: read-out: Activity
# SK-MEL-2 = assay: Cytotoxicity against human SK-MEL-2 cells assessed as cell growth at 5 uM by SRB assay; type: functional; conditions: read-out: Activity
# SK-MEL-5 [21] = assay: Cytotoxicity against human SK-MEL-5 cells assessed as cell growth at 5 uM by SRB assay; type: functional; conditions: read-out: Activity
# IGROV-1 = assay: Cytotoxicity against human IGROV1 cells assessed as cell growth at 5 uM by SRB assay; type: functional; conditions: read-out: Activity
# ACHN [22] = assay: Cytotoxicity against human ACHN cells assessed as cell growth at 5 uM by SRB assay; type: functional; conditions: read-out: Activity
# UO-31 [23] = assay: Cytotoxicity against human UO31 cells assessed as cell growth at 5 uM by SRB assay; type: functional; conditions: read-out: Activity
# MCF7 [24] = assay: Cytotoxicity against human MCF7 cells assessed as cell growth at 5 uM by SRB assay; type: functional; conditions: read-out: Activity
# HCC 2998 [25] = assay: Cytotoxicity against human HCC2998 cells assessed as cell growth at 50 uM by SRB assay; type: functional; conditions: read-out: Activity; procedure, shortened: as §1
# [26] = read-out: LC50 (the source's name)
# [27] = read-out: pLC50 (the source's name) (converted)
compound,measurement,setting,value
COc1cc([C@@H]2c3cc4c(cc3[C@@H](NC(=O)CN3CCN(CCCCCCN5CCN(CC(=O)N[C@@H]6c7cc8c(cc7[C@@H](c7cc(OC)c(O)c(OC)c7)[C@H]7C(=O)OC[C@@H]76)OCO8)CC5)CC3)[C@H]3COC(=O)[C@H]23)OCO4)cc(OC)c1O,IC50,[1],0.88 µM
same,growth at 50 µM,HCT-116 [2],2%
same,growth at 50 µM,SF-268 [3],10%
same,growth at 50 µM,ACHN [4],37%
same,growth at 50 µM,UO-31 [5],64%
same,growth at 50 µM,PC-3,25%
same,growth at 50 µM,BT-549 [6],-40%
same,GI50,NCI-H460; read-out: GI50,0.261 µM
same,CC50,NCI-H460; [26],> 50 µM
same,TGI,NCI-H460; read-out: TGI,9.45 µM
same,GI50,NCI-H460; read-out: pGI50 (converted),0.263 µM
same,CC50,NCI-H460; [27],> 50.1 µM
same,TGI,NCI-H460; read-out: pTGI (converted),9.55 µM
same,GI50,RXF 393 [7]; read-out: GI50,9.33 µM
same,CC50,RXF 393 [7]; [26],> 50 µM
same,TGI,RXF 393 [7]; read-out: TGI,> 50 µM
same,GI50,RXF 393 [7]; read-out: pGI50 (converted),9.33 µM
same,CC50,RXF 393 [7]; [27],> 50.1 µM
same,TGI,RXF 393 [7]; read-out: pTGI (converted),> 50.1 µM
same,growth at 0.005 µM,NCI-H226,92%
same,growth at 0.005 µM,NCI-H23,102%
same,growth at 0.005 µM,NCI-H322M,98%
same,growth at 0.005 µM,HCC 2998 [8],104%
same,growth at 0.005 µM,SNB-19 [9],97%
same,growth at 0.005 µM,U-251,102%
same,growth at 0.005 µM,SK-MEL-5 [10],97%
same,growth at 0.005 µM,OVCAR-4,85%
same,growth at 0.005 µM,ACHN [11],94%
same,growth at 0.05 µM,HL-60(TB),114%
same,growth at 0.05 µM,RPMI-8226,86%
same,growth at 0.05 µM,A549 [12],89%
same,growth at 0.05 µM,HCT-116 [13],98%
same,growth at 0.05 µM,SF-268 [14],100%
same,growth at 0.05 µM,SNB-75,77%
same,growth at 0.05 µM,MDA-MB-435,96%
same,growth at 0.05 µM,OVCAR-5,89%
same,growth at 0.05 µM,MCF7 [15],77%
same,growth at 0.05 µM,MDA-MB-231,94%
same,growth at 0.5 µM,A549 [16],56%
same,growth at 0.5 µM,HOP-92,69%
same,growth at 0.5 µM,HCC 2998 [17],82%
same,growth at 0.5 µM,SNB-19 [18],66%
same,growth at 0.5 µM,M14,79%
same,growth at 0.5 µM,UACC-62,70%
same,growth at 0.5 µM,RXF 393 [19],91%
same,growth at 0.5 µM,BT-549 [20],62%
same,growth at 5 µM,CCRF-CEM,7%
same,growth at 5 µM,SK-MEL-2,86%
same,growth at 5 µM,SK-MEL-5 [21],57%
same,growth at 5 µM,IGROV-1,74%
same,growth at 5 µM,ACHN [22],73%
same,growth at 5 µM,UO-31 [23],89%
same,growth at 5 µM,MCF7 [24],12%
same,growth at 50 µM,HCC 2998 [25],-10%
